The source made the active and inactive calls. The calls are words filed in the database; no cut-off is given here.

In assay [1] the test system is Mycolicibacterium smegmatis. Kind of assay: Antimycobacterial activity against Mycobacterium smegmatis atR2 assessed as decrease in drug resistance development at 15 ug/disc after 2 to 3 days by paper disc method. The class given is functional, organism-based. A digest of the protocol:
(§1)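 Mutant M. smegmatis strains were grown in Middlebrook 7H9/OADC/Tween/glycerol to OD600 1.2. Cultures were diluted 1:9:10 (culture:water:M290) and overlaid on M290 agar. Commercial or impregnated paper discs were applied and plates incubated 2–3 days at 37 °C. Inhibition halos were measured to 1 mm, run in triplicate, mean ± SD.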

Assay [2] concerns Mycolicibacterium smegmatis. Kind of assay: Antimycobacterial activity against Mycobacterium smegmatis atR9 assessed as decrease in drug resistance development at 15 ug/disc after 2 to 3 days by paper disc method. The class given is functional, organism-based. In a few lines:
(§2)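 Drug-resistant M. smegmatis mc2 155 mutants, isolated on M290 agar with 3.5-4× MIC of compound and resistance re-confirmed, grown in Middlebrook 7H9 (OADC, 0.1% Tween-80, 0.4% glycerol) to OD600 1.2. Diluted 1:9:10 culture:water:M290 and poured as top layer on M290 agar. Impregnated paper discs applied; 37 °C for 2–3 days. Halos measured to nearest 1 mm; triplicates, mean ± SD versus control strain.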

Assay [3] deals with Mycolicibacterium smegmatis. In words: Antimycobacterial activity against Mycobacterium smegmatis atR8 assessed as decrease in drug resistance development at 15 ug/disc after 2 to 3 days by paper disc method. Type of assay: functional, organism-based. A digest of the protocol: as §2
Assay [4] concerns Mycolicibacterium smegmatis. In words: Antimycobacterial activity against Mycobacterium smegmatis atR14 assessed as decrease in drug resistance development at 15 ug/disc after 2 to 3 days by paper disc method. The class given is functional, organism-based. A digest of the protocol: as §1
Assay [5] has as its system Mycolicibacterium smegmatis. Kind of assay: Antimycobacterial activity against Mycobacterium smegmatis atR11 assessed as decrease in drug resistance development at 15 ug/disc after 2 to 3 days by paper disc method. The class given is functional, organism-based. A digest of the protocol: as §1
The subject of assay [6] is Mycolicibacterium smegmatis. In words: Antimycobacterial activity against Mycobacterium smegmatis atR1 assessed as decrease in drug resistance development at 15 ug/disc after 2 to 3 days by paper disc method. The class given is functional, organism-based. In a few lines:
as §1

In assay [7] the test system is Mycolicibacterium smegmatis MC2 155. In words: Inhibition of STPK in Mycobacterium smegmatis MC2 155 expressing aminoglycoside phophotransferase-8 assessed as growth inhibition at 25 nmol/disk after 18 hrs in presence of kanamycin by paper disk method.
Assay [8] deals with Mycolicibacterium smegmatis. Kind of assay: Antimycobacterial activity against Mycobacterium smegmatis atR1 assessed as decrease in drug resistance development at 100 ug/disc after 2 to 3 days by paper disc method. Type of assay: functional, organism-based. A digest of the protocol:
as §1

Assay [9] concerns Mycolicibacterium smegmatis. Kind of assay: Antimycobacterial activity against Mycobacterium smegmatis atR8 assessed as decrease in drug resistance development at 100 ug/disc after 2 to 3 days by paper disc method. The class given is functional, organism-based. In a few lines:
as §2

Assay [10] relates to Mycolicibacterium smegmatis. Kind of assay: Antimycobacterial activity against Mycobacterium smegmatis atR40 assessed as decrease in drug resistance development at 100 ug/disc after 2 to 3 days by paper disc method. Type of assay: functional, organism-based. A digest of the protocol:
as §2

The subject of assay [11] is Mycolicibacterium smegmatis. In words: Antimycobacterial activity against Mycobacterium smegmatis atR10 assessed as decrease in drug resistance development at 100 ug/disc after 2 to 3 days by paper disc method. Type of assay: functional, organism-based. A digest of the protocol: as §1
Assay [12] relates to Mycolicibacterium smegmatis. In words: Antimycobacterial activity against Mycobacterium smegmatis atR14 assessed as decrease in drug resistance development at 100 ug/disc after 2 to 3 days by paper disc method. Type of assay: functional, organism-based. In a few lines:
as §1

Assay [13] relates to Mycolicibacterium smegmatis. In words: Antimycobacterial activity against Mycobacterium smegmatis atR2 assessed as decrease in drug resistance development at 100 ug/disc after 2 to 3 days by paper disc method. The class given is functional, organism-based. A digest of the protocol:
as §1

For assay [14], the system named is Mycolicibacterium smegmatis. In words: Antimycobacterial activity against Mycobacterium smegmatis atR37 assessed as decrease in drug resistance development at 100 ug/disc after 2 to 3 days by paper disc method. The class given is functional, organism-based. In a few lines: as §2
For assay [15], the system named is Mycolicibacterium smegmatis. Kind of assay: Antimycobacterial activity against Mycobacterium smegmatis atR11 assessed as decrease in drug resistance development at 100 ug/disc after 2 to 3 days by paper disc method. The class given is functional, organism-based. In a few lines: as §1

As for `CC[C@H]1OC(=O)[C@H](C)[C@@H](O[C@H]2C[C@@](C)(OC)[C@@H](O)[C@H](C)O2)[C@H](C)[C@@H](O[C@@H]2O[C@H](C)C[C@H](N(C)C)[C@H]2O)[C@](C)(O)C[C@@H](C)C(=O)[C@H](C)[C@@H](O)[C@]1(C)O`, the result in assay [1], in assay [2], in [3], in [4], in [5] and in [6] was inactive.

As to `CC(C)Sc1cnc2nnc(-n3ccnc3)nn12`, in assay [7], the inhibition zone (IZ) is 13.8 mm.

As for `CO[C@H]1/C=C/O[C@@]2(C)Oc3c(C)c(O)c4c(O)c(c(/C=N/N5CCN(C)CC5)c(O)c4c3C2=O)NC(=O)/C(C)=C\C=C\[C@H](C)[C@H](O)[C@@H](C)[C@@H](O)[C@@H](C)[C@H](OC(C)=O)[C@@H]1C`, the result in assay [8], in assay [9], in assay [11], in assay [12], in [13] and in assay [15] was inactive. Besides, the outcome in [10] and in [14] was Active.

The values above are taken from ChEMBL document CHEMBL4359813, “Synthesis and antimycobacterial activity of imidazo[1,2-b][1,2,4,5]tetrazines” (2019).
